Experiments:
P. aeruginosa QS system = settings: cited from earlier work
P. aeruginosa biofilm = assay: Biofilm inhibition assay; type: cell-based, Pseudomonas aeruginosa; settings: 0.08 μM, 48 h, static, versus negative control
P. aeruginosa PAO1 = assay: Mouse wound infection model; type: in vivo; settings: 2 mg kg^−1 topical twice daily, 48 h post-infection
Procedure, shortened: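 Female BALB/c mice (6–8 weeks, 18–22 g, n = 5 per group) had hair removed and a ~2 mm × 2 mm excisional flank wound made. The wound received ~5 × 10^8 CFU of PBS-washed static overnight PAO1 in 10 μL. Test compound at 2 mg kg−1 in cream was applied topically twice daily; vehicle cream served as control. At 48 h post-infection lesions were excised, homogenised and serially diluted for CFU.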

P. aeruginosa = assay: Bacterial viability assay; type: cell-based, Pseudomonas aeruginosa
Procedure, shortened: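 Broth dilution in 96-well plates. Test compound at 0.5–6 μg mL−1 in 0.5 μg mL−1 steps was mixed 1:1 by volume with log-phase P. aeruginosa at 10^6 CFU mL−1 and incubated at 37 °C for 22–24 h. Growth was read as OD600, with wells in duplicate.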

pyocyanin = assay: Pyocyanin secretion assay; type: cell-based, Pseudomonas aeruginosa; settings: 0.08 μM, 20 h
Procedure, shortened: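 P. aeruginosa was cultured with 0.08 μM test compound at 37 °C for about 20 h to OD600 2. Pigment was extracted from about 10 mL of supernatant with chloroform, back-extracted into 0.2 M HCl, and pyocyanin read at A520.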

[1] = test system: P. aeruginosa established biofilms; assay: Biofilm eradication assay; type: cell-based, Pseudomonas aeruginosa; settings: 40 μM, third day, 48 h-old biofilm, control = 100%
Procedure, shortened: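 P. aeruginosa was grown in M9 in 6-well plates at 37 °C for 48 h to form mature biofilm. Test compound was then added at 10, 20 or 40 μM and culture continued 2 or 3 days. Wells were PBS-washed ×3, dried, stained with 0.1% crystal violet for 15 min, rinsed, solubilised in 30% acetic acid and read at A595. Untreated was set to 100%; triplicates.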

[2] = test system: hitAB gene knockout P. aeruginosa mutant (ΔhitAB); assay: Gallium uptake assay by ICP-MS, ΔhitAB mutant; type: cell-based, Pseudomonas aeruginosa; settings: 0.16 μM, ICP-MS over time
Procedure, shortened: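 Wild-type and ΔhitAB P. aeruginosa overnight cultures were diluted to OD600 0.1 with 0.16 μM test compound. 5 mL aliquots were taken hourly up to 5 h. Pellets were washed ×3 in PBS with 1 mM EDTA, digested in 70% nitric acid at 60 °C for 2 h, diluted to 2% HNO3 and analysed for gallium by ICP-MS.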

O=c1cc(-c2ccccc2)oc2cc(O)c(O)c(O)c12 [Baicalein]
Activity against P. aeruginosa QS system (P. aeruginosa QS system): antagonists against P. aeruginosa QS system

O=c1cc(-c2ccccc2)oc2cc(O)cc(O)c12 [Chrysin]
Activity against P. aeruginosa QS system (P. aeruginosa QS system): antagonists against P. aeruginosa QS system

O=[N+]([O-])[O-].O=[N+]([O-])[O-].O=[N+]([O-])[O-].[Ga+3] [Ga(NO3)3]
Reduction of biofilm formation (P. aeruginosa biofilm): approximately 50%
Lower number of CFU of P. aeruginosa compared to the control group (P. aeruginosa PAO1): 2 log
IC50 (P. aeruginosa): 3.11 µg/mL
Decrease in pyocyanin secretion (pyocyanin): 47%
Biofilms remained [1]: 30%
Gallium uptake rate of ΔhitAB mutant compared to WT [2]: significantly abrogated

O=C1C[C@@H](c2ccc(O)cc2)Oc2cc(O)cc(O)c21 [Naringenin]
Activity against P. aeruginosa QS system (P. aeruginosa QS system): antagonists against P. aeruginosa QS system

Source: publication PMC10549236 (RSC Chemical Biology, 2023)
